OXTR agonist: agonists of human oxytocin receptor. P30559. CHO-OTR cells, Fluo-8 calcium fluorescence; normalized: DMSO 0%, oxytocin 100%. activation, % at 3 µM. 0.32% of 320,000 active;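 active = activation above the mean of all tested compounds plus 3 SD, cutoff set per screening run, cut at about 20% in these data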;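 also: peak over basal fluorescence ratio from a 100 s FLIPR kinetic read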
TRPML3 agonist: human mucolipin-3 channel agonism | Q8TDD5 | HEK293 TRPML3-YFP, Fluo-8 calcium fluorescence; 100% = the carbachol control signal | activation, % at 3 µM | 0.29% of 220,000 active;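 active = activation above its plate's cutoff, the mean activation of the plate's test wells plus 3 SD, cut at about 12% in these data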;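 also: 0% = DMSO only wells and 100% = carbachol wells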
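Test system: TRPML3-YFP stable HEK293 cells. Doses: single point at 3 µM. Incubation: dye loading 1 h 37 °C then 30 min ambient, 125 s read. Signal: Fluo-8 calcium dye fluorescence, ex 470-495, em 515-575 nm. Measure: percent activation from peak-to-basal fluorescence ratio, scaled between DMSO and carbachol.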
OXTR potentiate: human OXTR potentiation | P30559 | CHO-OTR cells, Fluo-8 calcium fluorescence, potentiator mode; 0% = oxytocin EC15, 100% = EC100 | activation, % at 3 µM | 0.061% of 320,000 active;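 active = activation above that plate's cutoff, the mean activation of tested compounds plus 3 SD, cut at about 6.6% in these data, passing the limit was not always enough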;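 also: 100% uses oxytocin at 75 nM as the full agonist control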
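Dosing: Single dose, 3.0 µM nominal final compound concentration | Material: Human OTR in CHO cells | Technique: Kinetic Fluo-8 calcium fluorescence | Benchmarks: EC15 oxytocin alone as 0%, 75 nM oxytocin as 100% | Probe or stimulus: Oxytocin at about EC15, sub-maximal agonist stimulus | Incubation: Compound 6 min at room temperature before oxytocin, 100 s read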
TRPN1 ag: activates the zebrafish TRPN1 channel | HEK293 zebrafish TRPN1-YFP, Fluo-8 calcium fluorescence; 100% = response to 87 µM carbachol | activation, % at 3 µM | 0.18% of 220,000 active | AID 1424;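 active = activation above its plate's cutoff, the mean activation of test wells on that plate plus 3 SD, cut at about 19% in these data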;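 also: 0% = DMSO alone and 100% = 87 µM carbachol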
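Material: zebrafish TRPN1-YFP in HEK293 cells; Doses: single test compound dose, 3 µM nominal, 0.3% DMSO; Timing: dye loading 1 h at 37 °C, then 30 min room temperature; Technique: intracellular calcium fluorescence with Fluo-8; Benchmarks: high carbachol 87 µM, low DMSO alone.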
V1aR counter: activates human V1a receptor in oxytocin agonist counter-screen; CHO-V1R cells, Fluo-8 calcium fluorescence, agonist mode; 0% DMSO, 100% 3 nM vasopressin; P37288; 0.25% of 320,000 active; activation, % at 3 µM;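 active = activation above the mean activation of all tested compounds plus 3 SD, per screening run, cut at about 20% in these data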;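 also: signal is peak over basal fluorescence ratio across a 100 second FLIPR read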
Target sequence (P37288 whole entry, looked up): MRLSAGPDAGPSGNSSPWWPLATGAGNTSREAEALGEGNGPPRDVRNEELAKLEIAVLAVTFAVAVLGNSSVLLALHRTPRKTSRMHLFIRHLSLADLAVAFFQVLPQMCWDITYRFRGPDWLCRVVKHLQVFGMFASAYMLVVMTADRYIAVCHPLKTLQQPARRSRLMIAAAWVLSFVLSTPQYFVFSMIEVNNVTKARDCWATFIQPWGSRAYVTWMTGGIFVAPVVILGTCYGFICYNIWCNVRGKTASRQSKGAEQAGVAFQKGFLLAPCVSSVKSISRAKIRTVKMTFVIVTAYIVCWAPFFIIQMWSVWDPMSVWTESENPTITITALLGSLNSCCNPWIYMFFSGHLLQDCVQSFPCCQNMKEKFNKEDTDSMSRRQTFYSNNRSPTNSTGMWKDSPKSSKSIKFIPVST
* = called active by the depositor; . = no result shown. Only some compounds are listed: those with a hit (about 0.58% of all), similar ones and a draw of the others.

SMILES	OXTR agonist	TRPML3 agonist	OXTR potentiate	TRPN1 ag	V1aR counter
CCOC(=O)C1CCN(S(=O)(=O)c2ccc3c4c(cccc24)C(=O)N3CC)CC1	1.6	.	-5.8	.	3.4
COc1cc(/C=C/C(=O)/C=C(O)/C=C/c2ccc(O)c(OC)c2)ccc1O	32.8*	.	-10.2	.	40.9*
CC(C)Cn1c(N)c(C(=O)COC(=O)c2c(O)c(Cl)cc(Cl)c2Cl)c(=O)n(C)c1=O	0.9	.	-4.3	.	0.2
COc1cc(/C=C/C(=O)CC(=O)/C=C/c2ccc(O)c(OC)c2)ccc1O	33.0*	7.7	-21.8	11.2	24.5*
COc1ccc(Nc2ncnc3c2c(C)c(C)n3CCCN(C)C)cc1	0.7	.	-9.6	.	0.4
COc1ccc(C2SCCN2C(=S)Nc2cccc(C(F)(F)F)c2)cc1 (stereo unspecified)	39.0*	2.6	-14.2	6.2	22.0*
CCN(CC)C(=O)C1CCN(c2ncnc3c2cnn3-c2ccc(C)cc2C)CC1	-1.2	0.7	-12.4	0.5	-1.2
COc1ccc(C)cc1NC(=O)COC(=O)c1c(C)nn(-c2ccccc2)c1C	3.3	.	-9.3	.	3.8
CCOc1ccc(-c2c(C(=O)N/N=C/c3ccc(OC)cc3)nnn2-c2nonc2N)cc1	37.2*	0.9	-3.5	0.6	27.0*
Nc1ccc(-c2c3ccc(=O)cc-3oc3cc(O)ccc23)cc1C(=O)O	291.9*	.	-25.9	.	260.9*
CCOc1ccc(-c2c(C(=O)N/N=C/c3ccsc3)nnn2-c2nonc2N)cc1	29.1*	.	-9.4	.	20.9*
Cc1nnsc1C(=O)N/N=C/c1ccc2ccccc2c1O	67.3*	1.8	-13.2	3.2	46.6*
Cc1nnc2c3ccccc3c(-c3ccc(O)cc3)nn12	1.4	0.4	-6.3	0.0	2.7
O=C1c2cccc3c(N4CCCCC4)ccc(c23)C(=O)N1c1cccc(O)c1	33.1*	32.8*	-13.5	70.5*	39.8*
CCOC(=O)Cn1c(=O)oc2cc(S(=O)(=O)Nc3ccc(F)cc3)ccc21	36.0*	6.7	-10.4	19.1*	33.0*
O=C(NCCc1ccc(F)cc1)c1cc(-c2ccncc2)nc2ccccc12	.	0.1	.	-0.1	.
O=C(CN1C(=O)C(=O)N(CCC2=CCCCC2)C1=O)Nc1ccc(F)cc1F	2.4	.	-5.6	.	1.5
CN1CCN(S(=O)(=O)c2cccc(C(=O)NC3(C)CCS(=O)(=O)C3)c2)CC1 (stereo unspecified)	0.6	.	0.7	.	1.2
CN(C)c1ccc(/C=C2\Oc3ccc(C#Cc4cccc(N)c4)cc3C2=O)cc1	41.4*	.	-12.7	.	41.4*
CC(C)(C)C(=O)/C=c1\s/c(=C\c2ccc(-c3ccc([N+](=O)[O-])cc3)o2)c(=O)n1CC(=O)NC(N)=O	36.2*	16.1*	-7.7	30.8*	46.8*
COC(=O)C1=NN(C(=O)c2cccc(Br)c2)C(O)(c2ccc(Cl)cc2)C1 (stereo unspecified)	8.8	3.1	-13.6	20.7*	9.6
O=C(O)c1cccc(-c2ccc(/C=N/Nc3ccc([N+](=O)[O-])cc3)o2)c1	26.4*	10.9	-9.3	23.7*	33.5*
C#CCOCCOCCOCCNc1nc(N2CCN(C(=O)CCCCCCCCCCNC(=O)Cn3cc(CCCCCN)nn3)CC2)nc(N2CCN(C(=O)CCCCCCCCCCNC(=O)[C@H](CO)n3cc(CCCCCN)nn3)CC2)n1	24.9*	.	-15.1	.	25.7*
Cc1ccc(-c2c(C#N)c(N)n(-c3ccc(C)cc3)c(=O)c2C#N)cc1	10.2	0.7	-11.0	0.5	9.1
Cc1nc2ccccc2n1CCC(=O)O	0.7	0.8	-4.0	-0.4	-1.2
SMILES	OXTR agonist	TRPML3 agonist	OXTR potentiate	TRPN1 ag	V1aR counter
Fc1ccc(C2CCNCC2COc2ccc3c(c2)OCO3)cc1 (stereo unspecified)	11.8	.	-8.4	.	3.3
CC(C)NC(=O)NC(=O)COc1c(F)c(F)cc(F)c1F	-1.2	16.6*	-10.3	0.1	-1.0
COc1ccc(/C=C2\SC(=S)N(CCC(=O)Nc3cccc(C(=O)O)c3)C2=O)cc1	1.0	.	-6.6	.	0.9
N#C/C(=C\c1ccc(N2CCCCC2)o1)C(=O)Nc1cccc(Br)c1	186.7*	13.8*	-20.7	20.1*	199.0*
COc1ccc(C)cc1NC(=O)c1ccccc1NS(=O)(=O)c1ccc(Cl)s1	13.4	14.4*	-15.7	22.3*	8.5
CC1(c2ccc(OC(F)F)cc2)NC(=O)N(CC(=O)Nc2ccccc2)C1=O (stereo unspecified)	46.5*	.	-16.3	.	32.2*
Cc1noc(C)c1C(=O)N1CCN(CCc2ccccc2)CC1	-0.1	0.2	0.1	-0.7	0.9
Cc1sc2ncnc(N/N=C/c3cccc(O)c3)c2c1C	2.8	0.3	-9.2	-1.2	0.9
Cc1oc(-c2ccccc2Cl)nc1CN(C)C(C)c1ccon1 (stereo unspecified)	-1.6	-0.6	0.8	-1.0	-1.1
Cc1ccc(NC(=O)CSCC(=O)Nc2cccc3ncccc23)cc1	-1.4	.	-2.2	.	-0.8
O=C(NCCc1ccc(F)cc1)c1cccc2c1C(=O)c1ccc(N3CCC(Cc4ccccc4)CC3)cc1S2(=O)=O	29.5*	.	-9.9	.	26.8*
COCC(=O)Nc1cc(Cl)ccc1C	-0.2	0.0	-2.4	1.0	0.3
CCN1C(=O)c2cccc3c(S(=O)(=O)Nc4ccccc4OC)ccc1c23	10.8	123.0*	-18.8	46.4*	10.8
CC1CCc2nn(CC(=O)NCc3ccc(F)cc3)cc2C1 (stereo unspecified)	-1.3	-0.7	-9.2	-1.8	-1.0
CCc1ccc(NC(=O)C(CC)c2ccccc2)cc1 (stereo unspecified)	27.1*	11.3	-7.8	18.8	35.0*
CC(=O)c1ccc(S(=O)(=O)NCC(=O)Nc2nc3ccccc3[nH]2)cc1	-0.7	.	-8.2	.	-0.4
CCCCOc1ccc(-c2nnn(CC(=O)Nc3ncc(CC(=O)OCC)s3)n2)cc1	32.9*	0.5	-18.6	1.7	26.9*
O=C(NC(=S)Nc1ccccc1N1CCCCC1)c1ccc(-c2cccc([N+](=O)[O-])c2)o1	-0.7	0.3	-1.1	0.8	0.2
CC(C)Oc1ccccc1C1(c2ccccc2)NC(=O)NC1=O (stereo unspecified)	-0.6	.	-13.2	.	-0.1
Cc1ccc(-c2oc3ccccc3c(=O)c2O)cc1	6.6	-0.6	-9.6	0.1	5.5
COc1ccc(C(=O)/C=C/c2ccc(N(C)C)cc2)c(OC)c1	135.2*	20.0*	-23.2	43.9*	153.8*
CCc1cc(CNC(=O)c2cc(COc3ccc(C)nc3)on2)on1	0.6	.	5.3	.	1.6
COc1ccc2oc(C(=O)NCCc3ccccc3)c(C)c2c1	-2.5	.	4.2	.	-1.3
CCOC(=O)/C(=C\C=C1/Sc2ccccc2N1CC)C(C)=O	59.6*	19.9*	-12.1	29.9*	40.4*
CCn1c(SCC(=O)Nc2nccs2)nnc1-c1cccnc1	0.3	.	-5.5	.	0.3

Screens deposited in PubChem by The Scripps Research Institute Molecular Screening Center.
